Reference: ChEMBL document CHEMBL4706497, “The structure-based optimization of δ-sultone-fused pyrazoles as selective BuChE inhibitors” (Eur J Med Chem, 2020)
Calls of active or inactive are those of the source. No cut-off for these calls is given here.

Tests used:
Cholinesterase [1] = molecular target: T1, Cholinesterase (Equus caballus, UniProt P81908); assay: Inhibition of equine serum BuChE using butyrylthiocholine iodide as substrate preincubated with enzyme for 20 mins followed by addition of substrate and measured after 20 mins by DTNB reagent based Ellman's method; type: cell-free
How it was run: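 Enzyme at 0.036 U/mL in 0.1 M phosphate buffer pH 8, preincubated with inhibitor 20 min at 37 °C. Then 0.5 mM butyrylthiocholine iodide and 0.35 mM DTNB added, and A410 read after 20 min. IC50 taken graphically from log concentration vs % inhibition curves. Mean ± SEM of at least three independent experiments.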

[2] = Antioxidant activity assessed as free radical scavenging activity at 100 uM measured after 2 hrs under dark conditions by DPPH assay relative to control; type: functional
How it was run: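 Each compound at 100 μM mixed with DPPH (140 μM) and incubated 2 h in the dark at 37 °C. Absorbance read at 520 nm. Reduction percentage = (1 − A_C/A₀) × 100%, with A_C and A₀ the absorbance with and without compound. Ascorbic acid served as standard.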

[3] = Octanol/Water partition coefficient, log P of the compound in PBS buffer at pH7.4 measured after 48 hrs by shake flask method; type: physicochemical; settings: pH 7.4
How it was run: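 Shake-flask partition between equal volumes of n-octanol and PBS pH 7.4, pre-saturated by sonication and standing 24 h. Compound added, vessel sealed and shaken at 37 °C for 48 h to equilibrate, then phases analysed by HPLC.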

[4] = molecular target: Acetylcholinesterase (AChE) (Electrophorus electricus, UniProt O42275); assay: Inhibition of recombinant electric eel AChE using acetylthiocholine iodide as substrate at 20 uM preincubated with enzyme for 20 mins followed by addition of substrate and measured after 20 mins by DTNB reagent based Ellman's method; settings: probe acetylthiocholine iodide, time 40 min
How it was run: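 Enzyme at 0.036 U/mL in 0.1 M phosphate buffer pH 8, preincubated 20 min at 37 °C with compound at 20 μM. Then 0.35 mM acetylthiocholine iodide and 0.35 mM DTNB added, and A410 read after 20 min. Percent inhibition compared with a no-inhibitor control.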

[5] = molecular target: Cholinesterase (Equus caballus) (UniProt P81908); assay: Reversible inhibition of equine serum BChE using butyrylthiolcholine iodide as substrate at 0.02 to 0.08 uM by Lineweaver-Burk plot analysis; type: cell-free; settings: dose 0.02-0.08 µM
How it was run: (§1)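 Run under the standard Ellman conditions (0.036 U/mL enzyme, pH 8, 37 °C). Six butyrylthiocholine concentrations (0.1–1 mM) crossed with inhibitor at 0, 0.02, 0.04 and 0.08 μM. Lineweaver-Burk plots and secondary plots used for mode of inhibition and Ki. Reversibility tested by varying enzyme at 0–0.72 U/mL at each inhibitor concentration.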

Cholinesterase [6] = molecular target: T1, Cholinesterase; assay: Mixed inhibition of equine serum BChE using butyrylthiolcholine iodide as substrate by Lineweaver-Burk plot analysis; type: cell-free; how it was run: as §1
HepG2 [7] = assay: Cytotoxicity against human HepG2 cells assessed as reduction in cell viability at 50 uM measured after 24 hrs by MTT assay; type: cell-based; settings: hepg2, 24 h
How it was run: (§2)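 HepG2 and LO2 cells grown in DMEM with 10% FBS, penicillin/streptomycin, 37 °C, 5% CO2. Cells seeded at 1×10^4/well, cultured 24 h, then exposed 24 h to compound diluted in DMEM (range 1–50 μM). MTT 0.5 mg/mL added for 4 h, formazan dissolved in DMSO, OD read at 492 nm. Viability is given relative to medium-only blank (100%); three independent experiments.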

L02 [8] = assay: Cytotoxicity against human L02 cells assessed as reduction in cell viability at 50 uM measured after 24 hrs by MTT assay; type: cell-based; settings: l02, 24 h; how it was run: as §2
[9] = Neuroprotective activity against H2O2 induced cytotoxicity in […] cells assessed as cell viability at 25 uM preincubated for 3 hrs followed by addition of H2O2 measured after 24 hrs by MTT assay; type: functional; settings: PC-12, time 27 hrs, read-out: Activity
How it was run: (§3)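 PC12 cells seeded at 1×10^4/well and incubated overnight. Pretreated 3 h with compound (1–25 µM), then medium replaced with fresh medium containing compound plus 100 µM H2O2 for a further 24 h. Viability read by MTT (0.5 mg/mL, 4 h), formazan dissolved in DMSO, OD at 492 nm, corrected for blank.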

[10] = Neuroprotective activity against H2O2 induced cytotoxicity in […] cells assessed as cell viability at […] uM preincubated for 3 hrs followed by addition of H2O2 measured after 24 hrs by MTT assay; type: functional; settings: PC-12, time 27 hrs, read-out: Activity
HepG2 [11] = assay: Cytotoxicity against human HepG2 cells assessed as reduction in cell viability at 10 to 25 uM measured after 24 hrs by MTT assay; type: cell-based; settings: hepg2, 24 h, dose 10-25 µM; how it was run: as §2
L02 [12] = assay: Cytotoxicity against human L02 cells assessed as reduction in cell viability at 10 to 25 uM measured after 24 hrs by MTT assay; type: cell-based; settings: l02, 24 h, dose 10-25 µM; how it was run: as §2
PC-12 = assay: Neuroprotective activity against H2O2 induced cytotoxicity in […] cells assessed as cell viability preincubated for 3 hrs followed by addition of H2O2 measured after 24 hrs by MTT assay; type: functional, cell-based; settings: dose 6.25-25 µM, time 27.0 hrs; how it was run: as §3
[13] = Selectivity for equine serum BuChE over recombinant electric eel AChE

T1 sequence (P81908 whole entry): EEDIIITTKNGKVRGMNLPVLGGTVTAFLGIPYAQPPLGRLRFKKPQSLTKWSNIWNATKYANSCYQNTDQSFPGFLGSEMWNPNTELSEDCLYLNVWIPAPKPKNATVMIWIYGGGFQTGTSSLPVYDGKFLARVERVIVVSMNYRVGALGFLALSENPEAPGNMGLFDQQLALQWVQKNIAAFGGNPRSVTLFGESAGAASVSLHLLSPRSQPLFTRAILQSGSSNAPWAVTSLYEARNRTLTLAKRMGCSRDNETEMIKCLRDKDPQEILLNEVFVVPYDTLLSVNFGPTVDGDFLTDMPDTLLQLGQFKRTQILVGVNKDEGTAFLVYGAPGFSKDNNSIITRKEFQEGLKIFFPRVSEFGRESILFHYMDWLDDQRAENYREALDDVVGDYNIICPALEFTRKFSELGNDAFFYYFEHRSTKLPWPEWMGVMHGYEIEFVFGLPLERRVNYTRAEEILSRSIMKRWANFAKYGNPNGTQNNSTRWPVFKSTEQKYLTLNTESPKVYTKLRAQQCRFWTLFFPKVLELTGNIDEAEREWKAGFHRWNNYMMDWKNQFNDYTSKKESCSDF
Sequence of Acetylcholinesterase (AChE) (O42275 whole entry): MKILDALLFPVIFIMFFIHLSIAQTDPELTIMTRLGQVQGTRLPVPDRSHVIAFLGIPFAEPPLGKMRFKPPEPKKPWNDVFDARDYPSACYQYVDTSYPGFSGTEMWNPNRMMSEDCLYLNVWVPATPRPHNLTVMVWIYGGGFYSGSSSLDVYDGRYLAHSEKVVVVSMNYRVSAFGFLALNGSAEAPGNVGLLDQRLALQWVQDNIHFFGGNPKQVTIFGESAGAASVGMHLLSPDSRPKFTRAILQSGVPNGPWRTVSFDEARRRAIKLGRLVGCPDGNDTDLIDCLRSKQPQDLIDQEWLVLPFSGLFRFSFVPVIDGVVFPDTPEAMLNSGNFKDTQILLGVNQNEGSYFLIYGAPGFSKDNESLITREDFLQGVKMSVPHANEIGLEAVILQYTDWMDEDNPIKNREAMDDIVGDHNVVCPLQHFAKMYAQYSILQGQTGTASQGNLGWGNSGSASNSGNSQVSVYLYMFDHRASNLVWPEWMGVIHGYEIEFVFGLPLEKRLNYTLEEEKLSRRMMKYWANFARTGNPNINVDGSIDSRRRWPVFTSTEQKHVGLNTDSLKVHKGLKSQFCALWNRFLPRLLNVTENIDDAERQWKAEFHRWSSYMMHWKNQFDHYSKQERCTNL
Sequence of Cholinesterase (Equus caballus) (P81908 whole entry): as the sequence (P81908 whole entry) above

Row | SMILES | IC50 (Cholinesterase [1]) [nM] | inhibition [2] [%] | other results
1 | COCCN(Cc1ccc(Cl)cc1)Cc1nn(-c2ccccc2F)c2c1CCS(=O)(=O)O2 | 90 | 3.6 | –
2 | O=S1(=O)CCc2c(-c3ccc(Br)cc3)nn(-c3ccccc3F)c2O1 | 470 | – | –
3 | CN(Cc1ccc(Cl)cc1)Cc1nn(-c2ccccc2F)c2c1CCS(=O)(=O)O2 | 20 | 6.1 | –
4 | CN1CCN(Cc2nn(-c3ccccc3F)c3c2CCS(=O)(=O)O3)CC1 | 2170 | – | –
5 | O=S1(=O)CCc2c(-c3ccc(Cl)cc3)nn(-c3ccccc3F)c2O1 | 200 | – | –
6 | O=S1(=O)CCc2c(C3CC3)nn(-c3ccccc3Cl)c2O1 | 180 | – | –
7 | O=S1(=O)CCc2c(CN(CCO)Cc3ccccc3)nn(-c3ccccc3Cl)c2O1 | 40 | – | –
8 | COCCN(Cc1ccccc1)Cc1nn(-c2ccccc2F)c2c1CCS(=O)(=O)O2 | 240 | 2.3 | –
9 | O=S1(=O)CCc2c(CN(CCO)Cc3cccc(Cl)c3)nn(-c3ccccc3F)c2O1 | 190 | 4.7 | –
10 | COc1ccc(-c2nn(-c3ccc(Cl)cc3)c3c2CCS(=O)(=O)O3)cc1 | 8780 | – | –
11 | O=S1(=O)CCc2c(CN(CCO)Cc3ccc(Cl)cc3)nn(-c3ccccc3F)c2O1 | 90 | 10.2 | –
12 | O=S1(=O)CCc2c(CN3CCOCC3)nn(-c3ccccc3F)c2O1 | 150 | – | –
13 | CCN(Cc1ccc(F)cc1)Cc1nn(-c2ccccc2F)c2c1CCS(=O)(=O)O2 | 70 | 0.6 | –
14 | O=S1(=O)CCc2c(CN(CCO)Cc3ccc(Cl)cc3Cl)nn(-c3ccccc3F)c2O1 | 90 | 1.8 | –
15 | O=S1(=O)CCc2c(CN(CCO)Cc3cccc(Br)c3)nn(-c3ccccc3F)c2O1 | 330 | 0.8 | –
16 | CCN(Cc1ccccc1)Cc1nn(-c2ccccc2F)c2c1CCS(=O)(=O)O2 | 80 | 1.8 | logD at 48 h [3]: 2
17 | O=S1(=O)CCc2c(C3CC3)nn(-c3ccccc3F)c2O1 | 140 | – | logD at 48 h [3]: 2.09
18 | COc1ccc(CN(CCO)Cc2nn(-c3ccccc3F)c3c2CCS(=O)(=O)O3)cc1OC | 560 | 5.5 | –
19 | O=S1(=O)CCc2c(-c3ccc(Br)cc3)nn(-c3ccccc3Cl)c2O1 | 3690 | – | –
20 | CN(Cc1ccccc1)Cc1nn(-c2ccccc2Cl)c2c1CCS(=O)(=O)O2 | 70 | – | –
21 | COc1ccc(CN(CCO)Cc2nn(-c3ccccc3F)c3c2CCS(=O)(=O)O3)cc1 | 260 | 3.2 | –
22 | CCN(Cc1ccccc1)Cc1nn(-c2ccccc2Cl)c2c1CCS(=O)(=O)O2 | 50 | – | –
23 | CN(Cc1ccc(Br)cc1)Cc1nn(-c2ccccc2F)c2c1CCS(=O)(=O)O2 | 70 | 0.2 | inhibition at 20 min, 20 µM [4]: 33.6%
24 | COCCN(Cc1ccc(Br)cc1)Cc1nn(-c2ccccc2F)c2c1CCS(=O)(=O)O2 | 150 | 4.8 | –

Row | SMILES | IC50 (Cholinesterase [1]) [nM] | inhibition [2] [%] | other results
25 | O=S1(=O)CCc2c(CN(CCO)Cc3ccccc3)nn(-c3ccccc3F)c2O1 | 40 | 5.4 | logD at 48 h [3]: 2.05
26 | O=S1(=O)CCc2c(-c3ccccc3)nn(-c3ccccc3Cl)c2O1 | 170 | – | –
27 | O=S1(=O)CCc2c(C3CC3)nn(-c3cccc(Cl)c3)c2O1 | 700 | – | –
28 | CN1CCN(Cc2nn(-c3ccccc3Cl)c3c2CCS(=O)(=O)O3)CC1 | 2220 | – | –
29 | O=S1(=O)CCc2c(-c3ccc(F)cc3)nn(-c3ccccc3Cl)c2O1 | 130 | – | –
30 | O=S1(=O)CCc2c(CN(CCO)Cc3cccc(F)c3)nn(-c3ccccc3F)c2O1 | 90 | 5 | –
31 | O=S1(=O)CCc2c(-c3ccc(F)cc3)nn(-c3ccccc3F)c2O1 | 160 | – | –
32 | O=S1(=O)CCc2c(CCl)nn(-c3ccccc3Cl)c2O1 | 200 | – | –
33 | O=S1(=O)CCc2c(CN3CCOCC3)nn(-c3ccccc3Cl)c2O1 | 410 | – | –
34 | CCN(Cc1ccc(Br)cc1)Cc1nn(-c2ccccc2F)c2c1CCS(=O)(=O)O2 | 70 | 12.9 | –
35 | Cc1ccc(CN(CCO)Cc2nn(-c3ccccc3F)c3c2CCS(=O)(=O)O3)cc1 | 170 | 5.2 | –
36 | O=S1(=O)CCc2c(-c3ccccc3)nn(-c3ccccc3F)c2O1 | 180 | – | –
37 | CCN(Cc1ccc(Cl)cc1)Cc1nn(-c2ccccc2F)c2c1CCS(=O)(=O)O2 | 40 | 4.2 | –
38 | Cc1nn(-c2ccccc2F)c2c1CCS(=O)(=O)O2 | 1190 | – | –
39 | O=S1(=O)CCc2c(CN3CCN(Cc4ccccc4)CC3)nn(-c3ccccc3F)c2O1 | 680 | – | –
40 | COCCN(Cc1ccc(F)cc1)Cc1nn(-c2ccccc2F)c2c1CCS(=O)(=O)O2 | 110 | 6.3 | –
41 | O=S1(=O)CCc2c(CN(CCO)Cc3ccc(Br)cc3)nn(-c3ccccc3F)c2O1 | 7.7 | 22.2 | inhibition at 20 min, 20 µM [4]: 43.3%; inhibition [5]: Active; Ki (Cholinesterase [6]): 24 nM; logD at 48 h [3]: 1.93; Activity (HepG2 [7]): 82.8%; Activity (L02 [8]): 95.3%; viability at 25 µM [9]: 49.6%; viability at […] [10]: 40.9%; Activity (HepG2 [11]): Non-Toxic; Activity (L02 [12]): Non-Toxic; Activity (PC-12): Dose-dependent effect; Selectivity Index [13]: > 2000
42 | O=S1(=O)CCc2c(-c3ccc(Cl)cc3)nn(-c3ccccc3Cl)c2O1 | 1580 | – | –
43 | CN(Cc1ccc(F)cc1)Cc1nn(-c2ccccc2F)c2c1CCS(=O)(=O)O2 | 40 | 5.7 | –
44 | O=S1(=O)CCc2c(CCl)nn(-c3ccccc3F)c2O1 | 190 | – | –
45 | CN(Cc1ccccc1)Cc1nn(-c2ccccc2F)c2c1CCS(=O)(=O)O2 | 80 | – | logD at 48 h [3]: 1.78
46 | O=S1(=O)CCc2c(CN(CCO)Cc3ccc(F)cc3)nn(-c3ccccc3F)c2O1 | 8.3 | 5.5 | logD at 48 h [3]: 2.42
47 | O=S1(=O)CCc2c(CN3CCN(Cc4ccccc4)CC3)nn(-c3ccccc3Cl)c2O1 | 460 | – | –
48 | O=S1(=O)CCc2c(C3CC3)nn(-c3cccc(F)c3)c2O1 | 370 | – | –
